Results of several laboratories.
Protocols differ between the studies behind these lines.

Compound | species | matrix | route | dose | setting | endpoint | value
Cc1nc([C@@](C)(CC2CC2)NC(=O)c2cc(OCC(F)(F)F)c(C3CC3)cn2)no1 | C57BL/6 mouse | plasma | intravenous |  |  | clearance | 0.708 L/h/kg
CCN(CC)CCCC[C@H](NC(=O)[C@H](CC(C)C)NC(=O)[C@H](C)NC(=O)[C@H](Cc1ccccc1)NC(=O)c1ccc(C(C)(C)C)cc1)C(=O)N[C@@H](CO)C(=O)OC | male Swiss mouse | blood | intravenous | 3 mg/kg |  | clearance | 1.59 L/h/kg
Cl.Cl.O=C(CCN1CCCCC1)c1ccc(-c2ccc(C(=O)CCN3CCCCC3)cc2)cc1 | Sprague-Dawley rat | plasma | oral | 100 mg/kg |  | Tmax | 45 min
Cc1ncc(C)n2nc(/C=C/c3nc(N4CCCC4)cc(N4CCOCC4)n3)nc12 | male beagle dog | plasma | oral | 0.3 mg/kg |  | Cmax | 0.078 µM
NC(=O)[C@@H]1CC(F)(F)CN1C(=O)c1ccc(N2CC(F)(F)C2)c(OCC2CC2)n1 | C57BL/6 mouse | plasma | intravenous |  |  | clearance | 1.71 L/h/kg
N=c1c2c(-c3ccccc3)c(-c3ccccc3)n(Cc3ccccc3)c2ncn1[C@H]1CC[C@H](O)CC1 | male beagle dog | plasma | oral | 1 mg/kg | single dose | Cmax | 0.0815 µg/mL
CN[C@H](CC(C)C)C(=O)N[C@H]1C(=O)N[C@@H](CC(N)=O)C(=O)N[C@H]2C(=O)NC3C(=O)N[C@H](C(=O)N[C@H](C(=O)NCCC[N+](C)(C)C)c4cc(O)cc(O)c4-c4cc3ccc4O)[C@H](O)c3ccc(c(Cl)c3)Oc3cc2cc(c3OC2OC(CO)C(O)[C@H](O)[C@@H]2O[C@H]2CC(C)(NCc3ccc(-c4ccc(Cl)cc4)cc3)[C@H](O)[C@H](C)O2)Oc2ccc(cc2Cl)[C@H]1O (some centres unmarked) | mouse | plasma | intravenous | 10 mg/kg |  | clearance | 0.12 L/h/kg
C[C@]12CC[C@H](O)CC1=CC[C@@H]1[C@@H]2CC[C@]2(C)C(n3cnc4ccccc43)=CC[C@@H]12.Cl | mouse | plasma | intravenous | 1 mg/kg |  | C0 | 0.0983 µg/mL
O=C(Nc1cccnn1)N1CCN([C@@H]2CCOc3cc(C(F)(F)F)ccc32)CC1 | male Sprague-Dawley rat | plasma | oral | 0.3 mg/kg |  | Tmax | 49.8 min
C[C@]12CC[C@H](n3ccnc3)CC1=CC[C@@H]1[C@@H]2CC[C@]2(C)C(n3cnc4ccccc43)=CC[C@@H]12.Cl.Cl | male CD-1 mouse | plasma | intravenous | 1 mg/kg |  | C0 | 0.603 µg/mL
CCC[C@@](N)(CO)CCc1ccc(OCCCCCC(C)C)cc1 | dog | plasma | oral | 20 mg/kg | fed | Cmax | 0.995 µM
